# Compounds with a hit are over-represented: about 3.5% of the library has one in this group of screens.
# PGC1a acetyl inh – modulators of PGC1a acetylation; U2OS PGC1a acetylation, AlphaScreen anti-acetyl-lysine; with virally co-expressed GCN5 acetyltransferase; AID 651687; 0.17% of 350,000 active; inhibition, % at 15.6 µM;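 active = every replicate shows inhibition of at least 40%; inconclusive = mean inhibition at least 40% but some replicate below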;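 also: 0% = neutral control wells and 100% = positive control wells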
# rRNA inh HTS – inhibitors of bacterial rRNA selective over humanized ribosomes; E. coli WT GFP vs humanized-ribosome RFP mutants, fluorescence, 24 h; active compounds read low; DMSO median 0, no signal -100; GFP signal change (wild-type ribosome), % (test concentration not listed); 1.6% of 350,000 active;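 active = significant combined selectivity score with lowered wild-type GFP, culture density cut under 30%, mutant RFP and density less affected; inactive = any of these conditions unmet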
# ERAP1 inh – ERAP1 (human) enzyme inhibition | Q9NZ08 | recombinant ERAP1, Leu-AMC fluorescence, 60 min | inhibition, % at 10.7 µM | 0.15% of 340,000 active | AID 652197;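 active = mean replicate inhibition of at least 30%, or all replicates individually reaching that 30% level; inactive = mean below 30% and not every replicate reaching it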;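 also: 0% = neutral control wells and 100% = L-leucinethiol positive control wells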
# FGF22 binding – FGF22 (human) thermal shift binding | Q9HCT0 | recombinant FGF22 thermal shift, SYPRO orange fluorescence; percent of sucrose octasulfate shift, DMSO zero | activity (Tm shift, normalised), % at 9.99 µM | 1.5% of 340,000 active;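 active = mean Tm shift, scaled 0 neutral to 100 positive control, at about 1.3% or above, every replicate too, limit read from the data; inconclusive = no clear call, values can overlap the other calls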
# Target sequence (Q9HCT0 whole entry, looked up): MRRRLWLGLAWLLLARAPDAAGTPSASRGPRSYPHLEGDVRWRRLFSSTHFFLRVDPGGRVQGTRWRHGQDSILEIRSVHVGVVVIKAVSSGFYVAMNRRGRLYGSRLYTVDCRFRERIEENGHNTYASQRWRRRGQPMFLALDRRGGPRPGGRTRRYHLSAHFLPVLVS
# HIV Env fusion – inhibitors of HIV Env-mediated cell fusion; HeLa-JRFL Env/CEM21 cell fusion, luciferase; inhibition, % at 12.3 µM; 1.1% of 360,000 active; AID 651610;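 active = mean replicate inhibition score of at least 50 and every replicate individually at or above 50; inconclusive = only one of the two criteria met; inactive = mean below 50 and not all replicates reaching 50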;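 also: 0% = plate neutral controls and 100% = maraviroc near 300 nM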
# Cneo AK release – Cryptococcus neoformans lysis via adenylate kinase release. C. neoformans lysis, adenylate kinase release luminescence, 4 h; normalised: neutral wells 0, clomiphene wells 100. lysis activity, % at 15 µM. 0.2% of 360,000 active. AID 651654;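 active = mean lysis activity across replicates of at least 80%, whatever share of replicates individually reach that level; inactive = mean lysis activity below 80%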
#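 Assay system: Cryptococcus neoformans yeast cells / Dosing: single-point compound dose / Timing: 4 h at 37 °C static, read 1 h later / Measured by: luminescence of released adenylate kinase using an AK detection reagent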
# Active calls of the source: *; ? = inconclusive; . = not tested or not shown; [ ] = dose if it differs, or a comment.
SMILES,PGC1a acetyl inh,rRNA inh HTS,ERAP1 inh,FGF22 binding,HIV Env fusion,Cneo AK release
Cc1[nH][nH]c(=O)c1C(c1c(C)[nH][nH]c1=O)c1cn(Cc2ccc(Cl)c(Cl)c2)c2ccccc12,.,-30.4*,0.4,0.2,.,-2.1
CC(C)c1ccc(C2NC(=O)CCC2[N+](=O)[O-])cc1 (stereo not given),-2.9,9.5,0.3,0.0,4.4,.
CCN(CC(O)Cn1c2ccccc2c2ccccc21)S(=O)(=O)c1ccc(C)cc1 (stereo not given),-14.9,.,.,.,56.4*,-0.9
Fc1ccc(CO/N=C/C2=C(Cl)c3ccccc3CC2)cc1,79.1*,.,.,.,.,.
COc1ccc(-c2cnc3c(c2)C(=O)N([C@H](C)CO)C[C@H](C)[C@@H](CN(C)C(=O)C2CC2)O3)cc1,111.1*,1.7,.,.,-66.2[16.7 µM],.
COc1ccc(CNc2cc(C)ccc2C)c(OC)c1OC,.,.,.,.,28.3,-1.8
COC(=O)[C@H](Cc1ccccc1)NC(=O)N1CCCCCC1,4.2,3.3,-0.5,-0.1,7.5,-1.5
Cc1cc(C)nc(-n2nc(C)c(Sc3ccc(F)cc3)c2N)n1,-6.1,-40.2*,-5.1,-0.1,.,3.0
CCN1CCn2c3c(c4cc(C)ccc42)CCCC31 (stereo not given),-4.3,.,.,.,.,4.2
O=c1c2c(-c3ccccc3)csc2ncn1/N=C/c1cccc([N+](=O)[O-])c1O,.,-11.4,-4.1,0.1,-1.3,0.1
COc1ccccc1N1CCN(/N=C/C=C/c2ccccc2[N+](=O)[O-])CC1,-0.9,-16.8*,-0.3,0.0,9.5,-1.9
CCOc1ccc(S(=O)(=O)N(C)c2ccc(OCC(=O)N3c4ccc(C)cc4C4CN(C)CCC43)cc2)cc1 (stereo not given),75.1*,-18.3,1.8,42.0,-26.6,0.9
CC(=O)c1cccc(NC(=O)c2sc3nc4n(c(=O)c3c2C)CCCCC4)c1,-5.9,-22.2,-0.7,-0.3,-6.1,4.8
C=CCn1c(SCC(=O)NCCC2=CCCCC2)nc2ccc(Cl)cc2c1=O,0.3,.,.,.,62.5*,2.3
O=c1nc2ccccc2c2n1CC(CN1CCN(Cc3ccccc3)CC1)N2 (stereo not given),-5.7,.,.,.,.,-2.4
O=C(Nc1cc(F)ccc1F)N1C[C@@H]2[C@H](c3ccccc31)[C@H](CO)N2Cc1ccncc1,-2.2,-43.3*,-1.9,0.3,.,-7.2
CCOC(=O)/C(C)=N/Nc1nc(-c2ccc(NC(C)=O)cc2)cs1,-4.8,-26.9*,3.6,0.2,11.5,0.0
CC(C)c1ccc(-c2nc(N3CCCC3)nc3n[nH]c(N)c23)cc1,.,.,.,.,27.4,0.5
O=C(Oc1ccc(Cl)c(Cl)c1)C1=CC=CN2CCS(=O)(=O)N=C12,-0.6,-1.8,-0.1,-0.2,-22.2,-0.9
COc1ccc(N2CC(C(=O)N/N=C/c3c[nH]c4ccccc34)CC2=O)cc1 (stereo not given),.,2.1,-2.9,43.6*,-6.9,.
O=C(Nc1cccc(C(F)(F)F)c1)c1ccc(-n2cncn2)nc1,.,.,0.9,43.4*,-42.2,.
Cc1ccccc1OCC(=O)Nc1ccc2[nH]ncc2c1,-0.6,-20.9*,-2.0,0.0,-358.8,0.4
CC(C)N(Cc1nccn1C)C(=O)CCc1nnc(CCCc2ccccc2)o1,.,13.2,-2.2,44.5*,-12.8,.
CC(C)NC(=O)N(C)C[C@@H]1Oc2ccc(NS(=O)(=O)c3ccccc3)cc2CC(=O)N([C@H](C)CO)C[C@H]1C,0.8,2.3,1.8,0.2,-6.2[16.7 µM],0.2
C[C@H](O)[C@@H]1C(=O)N2CCc3c([nH]c4cccc(-c5ccccc5)c34)[C@@H]2C[C@@H]1N(C)C(=O)OCc1ccccc1,.,3.6,4.8,-0.2,71.2*,.
SMILES,PGC1a acetyl inh,rRNA inh HTS,ERAP1 inh,FGF22 binding,HIV Env fusion,Cneo AK release
Cn1nnnc1SCC(=O)NCc1cc([N+](=O)[O-])ccc1O,.,9.6,2.4,0.1,0.1,.
COc1ccc(/C(C)=N/NC(=O)c2cccc(S(=O)(=O)N3CCCC3)c2)c(O)c1,.,-9.3,-1.9,-0.1,81.6*,-3.4
C[C@@H]1CCCCO[C@@H](CN(C)C(=O)c2ccncc2)[C@@H](C)CN([C@@H](C)CO)C(=O)c2cc(NS(=O)(=O)c3cccs3)ccc2O1,0.0,0.8,-12.9,0.3,18.7[16.7 µM],0.1
O=C(c1cc(-c2ccc(Br)cc2)nc2ccccc12)N1CCC1,-5.8,-25.0*,-0.8,0.1,7.3,-7.1
C/C(CC(=O)Nc1ccc(C)c(Cl)c1)=N\NC(=O)c1ccncc1,.,-28.9,1.4,43.5*,1.3,.
COc1ccc(/C=C/C(=O)NCc2cnn(C)c2C)cc1COc1ccc(Br)cc1,-16.9,-23.6,-0.4,0.2,.,-0.9
CCC(=O)N1CC2(C1)CN(CC1CCCCC1)[C@H](CO)c1c2c2ccc(OC)cc2n1C,-10.9,-5.1,0.3,0.0,.,.
Nn1c(SCC(=O)Nc2ccc(Oc3ccccc3)cc2)nnc1C1CC1,-15.0,.,.,.,7.5,.
Cc1cc(Cl)ccc1C(=O)C1CCCN(C(=O)c2cc(C(C)C)no2)C1 (stereo not given),.,-36.8*,-3.5,0.2,10.3,3.0
CCN1C(C)=C(C)S/C1=C1\SC(=S)N(NC(C)=O)C1=O,-2.3,9.9,.,0.1,-1.2,3.1
O=C(CC(NCCc1ccccc1)C(=O)O)Nc1ccc(O)cc1 (stereo not given),.,.,.,.,-28.9,.
NC(=O)COC(=O)CSc1cccc2cccc(Cl)c12,.,-29.1*,6.1,-0.5,-39.5,.
O=S(=O)(c1ccc(Cl)cc1)N1CCN(c2ncnc3sccc23)CC1,-0.4,-6.4,1.8,0.2,3.9,-4.5
CC(=O)Nc1cc2c(cc1Cl)-c1ccc(F)cc1C2O (stereo not given),10.0,5.4,4.5,43.6*,.,-10.6
Cc1ccc(S(=O)(=O)Oc2cccc(/C=N/Nc3ccc(C(=O)O)cc3)c2)cc1,-4.2,-27.6*,2.1,0.1,-159.1,-0.1

# Screens from PubChem.
